According to ChEMBL document CHEMBL1122917, “Vinblastin-23-oyl amino acid derivatives: chemistry, physicochemical data, toxicity, and antitumor activities against P388 and L1210 leukemias” (J Med Chem, 1985):

Columns and labels:
Mus musculus [1] = assay: Number of survivors of DBA2 mice on 30th day after inoculation with L1210 leukemia cell line intravenously at a dose of 2 mg/kg/day; 0/10; assay type: functional; conditions: route intravenous
Mus musculus [2] = assay: Percent increase in life span of DBA2 mice after inoculation with L1210 leukemia intravenously at a dose of 6.5 mg/kg per day; assay type: functional; conditions: route intravenous
Mus musculus [3] = assay: Number of survivors of DBA2 mice on 30th day after inoculation with L1210 leukemia cell line intravenously at a dose of 4.5 mg/kg/day; 0/10; assay type: functional; conditions: route intravenous
Mus musculus [4] = assay: Percent increase in life span of DBA2 mice after inoculation with L1210 leukemia intravenously at a dose of 0.5 mg/kg per day; assay type: functional; conditions: route intravenous
Mus musculus [5] = assay: Percent increase in life span of DBA2 mice after inoculation with L1210 leukemia intravenously at a dose of 1.5 mg/kg per day; assay type: functional; conditions: route intravenous
Mus musculus [6] = assay: Percent increase in life span of DBA2 mice after inoculation with L1210 leukemia intravenously at a dose of 3.5 mg/kg per day; assay type: functional; conditions: route intravenous
Mus musculus [7] = assay: Percent increase in life span of DBA2 mice after inoculation with L1210 leukemia intravenously at a dose of 2 mg/kg per day; assay type: functional; conditions: route intravenous
Mus musculus [8] = assay: Number of survivors of DBA2 mice on 30th day after inoculation with L1210 leukemia cell line intravenously at a dose of 2.5 mg/kg/day; 0/10; assay type: functional; conditions: route intravenous
Mus musculus [9] = assay: Number of survivors of BDF1 mice on 30th day after inoculation with P388 leukemia cell line intraperitoneally at a dose of 2.7 mg/kg/day; 0/11; conditions: route intraperitoneal
[10] = Acute iv toxicity against Swiss strain of 100 mice after 8 doses of injection; assay type: organism-based; conditions: mouse, in vivo
Mus musculus [11] = assay: Number of survivors of DBA2 mice on 60th day after inoculation with L1210 leukemia cell line intraperitoneally at a dose of 0.30 mg/kg/day; 0/10; assay type: functional; conditions: route intraperitoneal
Mus musculus [12] = assay: Number of survivors of DBA2 mice on 60th day after inoculation with L1210 leukemia cell line intraperitoneally at a dose of 2.5 mg/kg/day; 0/10; assay type: functional; conditions: route intraperitoneal
Mus musculus [13] = assay: Number of survivors on 30th day at dose 3 mg/kg/day in 10 mice implanted with P388 leukemia cell line; 0/9; assay type: functional
Mus musculus [14] = assay: Number of survivors on 30th day at dose 6 mg/kg/day in 10 mice implanted with P388 leukemia cell line; 0/10; assay type: functional
Mus musculus [15] = assay: Percent increase in life span at dose 4 mg/kg/day in 7 mice implanted with P388 leukemia cell line for 1,8,15 scheduled day from Exp-2; assay type: functional
Mus musculus [16] = assay: Number of survivors on 30th day at dose 5 mg/kg/day in 10 mice implanted with P388 leukemia cell line; 0 /10; assay type: functional
Mus musculus [17] = assay: Percent increase in life span of BDF1 mice after inoculation with P388 leukemia cells intraperitoneally at a dose of 0.33 mg/kg per day for 1-9 scheduled days; conditions: P388, ip
Mus musculus [18] = assay: Percent increase in life span at dose 6 mg/kg/day in 7 mice implanted with P388 leukemia cell line for 1,8,15 schedule days from Exp-1; assay type: functional
Mus musculus [19] = assay: Percent increase in life span at dose 10 mg/kg/day in 7 mice implanted with P388 leukemia cell line for 1,8,15 schedule days; assay type: functional
Mus musculus [20] = assay: Number of survivors on 60th day at dose 8 mg/kg/day in 7 mice implanted with P388 leukemia cell line for 1,8.15 scheduled days from Exp-1; 0/9; assay type: functional
Mus musculus [21] = assay: Number of survivors of DBA2 mice on 60th day after inoculation with L1210 leukemia cell line intravenously at a dose of 10 mg/kg/day; 0/10; assay type: functional; conditions: route intravenous
Mus musculus [22] = assay: Number of survivors on 60th day at dose 10 mg/kg/day in 7 mice implanted with P388 leukemia cell line for 1,8.15 scheduled days; 0/10; assay type: functional
Mus musculus [23] = assay: Number of survivors on 30th day at dose 9 mg/kg/day in 10 mice implanted with P388 leukemia cell line; 3/10; assay type: functional
Mus musculus [24] = assay: Percent increase in life span at dose 58 mg/kg/day in 10 mice implanted with P388 leukemia cell line; assay type: functional
Mus musculus [25] = assay: Number of survivors on 60th day at dose 20 mg/kg/day in 10 mice implanted with P388 leukemia cell line; 0/10; assay type: functional
Mus musculus [26] = assay: Percent increase in life span of DBA2 mice after inoculation with L1210 leukemia intravenously at a dose of 70 mg/kg per day; assay type: functional; conditions: route intravenous
In short: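 Female DBA2 mice inoculated iv on day 0 with 10^4 L1210 cells; drugs given iv as sulfate salts in physiological saline, mostly once on day 1. %ILS from all deaths and survivors as (T/C × 100) − 100; survivors scored on days 30 and 60.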

Mus musculus [27] = assay: Number of survivors on 60th day at dose 56 mg/kg/day in 10 mice implanted with P388 leukemia cell line; 2/10; assay type: functional
Mus musculus [28] = assay: Number of survivors on 60th day at dose 60 mg/kg/day in 10 mice implanted with P388 leukemia cell line for 1st scheduled day; 0/9; assay type: functional
Mus musculus [29] = assay: Number of survivors of DBA2 mice on 30th day after inoculation with L1210 leukemia cell line intravenously at a dose of 58 mg/kg/day; 0/10; assay type: functional; conditions: route intravenous
Mus musculus [30] = assay: Number of survivors on 60th day at dose 75 mg/kg/day in 7 mice implanted with P388 leukemia cell line for 1,8,15 scheduled days in Exp-2; 2/10; assay type: functional
Mus musculus [31] = assay: Percent increase in life span at dose 65 mg/kg/day in 10 mice implanted with P388 leukemia cell line; assay type: functional
In short: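 Female DBA2 mice inoculated iv on day 0 with 10^4 P388 cells; single iv treatment on day 1 with drug as sulfate salt in physiological saline. Survival followed; %ILS from all deaths and survivors as (T/C × 100) − 100, maximal MST 30 days; survivors counted on days 30 and 60. Most experiments confirmed three times.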

Mus musculus [32] = assay: Number of survivors on 60th day at dose 60 mg/kg/day in 10 mice implanted with P388 leukemia cell line; 3/10; assay type: functional
Mus musculus [33] = assay: Number of survivors on 60th day at dose 65 mg/kg/day in 7 mice implanted with P388 leukemia cell line for 1,8,15 scheduled days in Exp-2; 0/10; assay type: functional
Mus musculus [34] = assay: Number of survivors of DBA2 mice on 60th day after inoculation with L1210 leukemia cell line intravenously at a dose of 45 mg/kg/day; 0/10; assay type: functional; conditions: route intravenous
Mus musculus [35] = assay: Number of survivors on 30th day at dose 58 mg/kg/day in 10 mice implanted with P388 leukemia cell line;2/10; assay type: functional
Mus musculus [36] = assay: Number of survivors of DBA2 mice on 60th day after inoculation with L1210 leukemia cell line intravenously at a dose of 60 mg/kg/day; 0/10; assay type: functional; conditions: route intravenous
Mus musculus [37] = assay: Number of survivors on 30th day at dose 60 mg/kg/day in 10 mice implanted with P388 leukemia cell line for 1st scheduled day; 8/10; assay type: functional
Mus musculus [38] = assay: Percent increase in life span at dose 55 mg/kg/day in 10 mice implanted with P388 leukemia cell line for 1,5,9 schedule days; assay type: functional

With `CC[C@]1(O)C[C@H]2CN(CCc3c([nH]c4ccccc34)[C@@](C(=O)OC)(c3cc4c(cc3OC)N(C=O)[C@H]3[C@@](O)(C(=O)OC)[C@H](OC(C)=O)[C@]5(CC)C=CCN6CC[C@]43[C@@H]65)C2)C1` [VINCRISTINE] the Survivors (Mus musculus [1]) was 0, the ILS at 6.5 mg/kg/day (Mus musculus [2]) was -37% and the Survivors (Mus musculus [3]) was 0. The ILS at 0.5 mg/kg/day (Mus musculus [4]) was 1%, the ILS at 1.5 mg/kg/day (Mus musculus [5]) was 12% and the ILS at 3.5 mg/kg/day (Mus musculus [6]) was 14.7%. For the same compound, the ILS at 2 mg/kg/day (Mus musculus [7]) was 16%, the Survivors (Mus musculus [8]) was 0 and the Survivors (Mus musculus [9]) was 0.
Work on `CC[C@]1(O)C[C@@H]2CN(CCc3c([nH]c4ccccc34)[C@@](C(=O)OC)(c3cc4c(cc3OC)N(C)[C@H]3[C@@](O)(C(N)=O)[C@H](O)[C@]5(CC)C=CCN6CC[C@]43[C@@H]65)C2)C1` [VINDESINE] yielded an LD50 [10] of 13.8 mg/kg, a Survivors (Mus musculus [11]) of 0 and a Survivors (Mus musculus [12]) of 0. For the same compound, the Survivors (Mus musculus [13]) was 0 and the Survivors (Mus musculus [14]) was 0.
For `CC[C@]1(O)C[C@@H]2CN(CCc3c([nH]c4ccccc34)[C@@](C(=O)OC)(c3cc4c(cc3OC)N(C)[C@H]3[C@@](O)(C(=O)OC)[C@H](OC(C)=O)[C@]5(CC)C=CCN6CC[C@]43[C@@H]65)C2)C1` [VINBLASTINE], the ILS at 4 mg/kg/day (Mus musculus [15]) was 35%, the Survivors (Mus musculus [16]) was 0 and the ILS at 0.33 mg/kg/day (Mus musculus [17]) was 74%.
Work on `CCOC(=O)[C@@H](NC(=O)[C@@]1(O)[C@H](O)[C@]2(CC)C=CCN3CC[C@@]4(c5cc([C@@]6(C(=O)OC)C[C@H]7C[N@](CCc8c6[nH]c6ccccc86)C[C@](O)(CC)C7)c(OC)cc5N(C)[C@@]14C)[C@@H]32)[C@@H](C)CC` yielded an ILS at 6 mg/kg/day (Mus musculus [18]) of 150%, an ILS at 10 mg/kg/day (Mus musculus [19]) of 41% and a Survivors (Mus musculus [20]) of 0. It also gave a Survivors (Mus musculus [21]) of 0, a Survivors (Mus musculus [22]) of 0 and a Survivors (Mus musculus [23]) of 3.
With `CCOC(=O)[C@H](Cc1c[nH]c2ccccc12)NC(=O)[C@@]1(O)[C@H](O)[C@]2(CC)C=CCN3CC[C@@]4(c5cc([C@@]6(C(=O)OC)C[C@H]7C[N@](CCc8c6[nH]c6ccccc86)C[C@](O)(CC)C7)c(OC)cc5N(C)[C@@]14C)[C@@H]32` the ILS at 58 mg/kg/day (Mus musculus [24]) was 122%, the Survivors (Mus musculus [25]) was 0 and the ILS at 70 mg/kg/day (Mus musculus [26]) was 61.8%. For the same compound, the Survivors (Mus musculus [27]) was 2, the Survivors (Mus musculus [28]) was 0 and the Survivors (Mus musculus [29]) was 0. It also gave a Survivors (Mus musculus [30]) of 2, an ILS at 65 mg/kg/day (Mus musculus [31]) of over 173% and a Survivors (Mus musculus [32]) of 3. The Survivors (Mus musculus [33]) was 0, the Survivors (Mus musculus [34]) was 0 and the Survivors (Mus musculus [35]) was 2. It also gave a Survivors (Mus musculus [36]) of 0, a Survivors (Mus musculus [37]) of 8 and an ILS at 55 mg/kg/day (Mus musculus [38]) of over 426%.
